This passage reports Activity and IC50 results from ChEMBL document CHEMBL1146933, “In silico identification of novel EGFR inhibitors with antiproliferative activity against cancer cells” (Bioorg Med Chem Lett, 2006).

For assay [1], the target named is T1, Epidermal growth factor receptor (Homo sapiens, UniProt P00533). Briefly: Inhibition of EGFR kinase activity at 10 uM. Details: scale not given: the % may be the effect or the level left.
The next assay concerns MDA-MB-468. Briefly: Antiproliferative activity against MDA-MB-468 cells at 50 uM by MTT assay. In kind it is functional, cell-based. As to conditions: Homo sapiens. (In general: Tetrazolium dyes change colour on reduction, which living cells bring about.)
Assay [2] addresses T1, Epidermal growth factor receptor. Briefly: Inhibition of EGFR kinase activity at 100 uM in presence of 2.5 uM ATP. Details: scale not given: the % may be the effect or the level left. In outline:
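EGFR purified from A431 cells, pre-incubated 30 min with 100 µM compound before kinase activity measurement. ATP held at 2.5 µM, four times below the Km for this enzyme preparation. Control was 2% DMSO. Mean ± standard deviation from 2–5 experiments in triplicate.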

Assay [3] has as its system A-431. In words: Antiproliferative activity against A431 cells at 50 uM by MTT assay after 48 hrs. In kind it is functional, cell-based. As to conditions: Homo sapiens. The essentials:
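A431 cells exposed to 50 µM compound for 2 days; viability read by MTT. Controls grown in 0.5% DMSO. Values are percentage of control, mean ± standard deviation from three experiments run in quadruplicate.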

The next assay relates to MDA-MB-435. In words: Antiproliferative activity against MDA-MB-435 cells at 50 uM by MTT assay. In kind it is functional, cell-based. As to conditions: Homo sapiens.
In another assay the test system is BT-474. In words: Antiproliferative activity against BT474 cells at 50 uM by MTT assay. As to conditions: Homo sapiens. It counts as functional, cell-based.
The test system of assay [4] is A-431. Briefly: Antiproliferative activity against A431 cells by MTT assay. In kind it is functional, cell-based. As to conditions: Homo sapiens. In outline:
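A431 cells grown with increasing compound concentrations; proliferation measured by MTT 48 h after treatment. Two experiments performed in triplicate.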

For assay [5], the target named is T1, Epidermal growth factor receptor. In words: Inhibition of EGFR kinase activity. The essentials:
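EGFR purified from A431 cells, incubated with compound at varying concentrations for 30 min at room temperature. Kinase reaction then started with ATP/MgCl2 and run 30 min at 30 °C. Activity expressed as percent of inhibitor-free control; mean ± standard deviation from 1 to 3 experiments in triplicate.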

Activity calls are given as the source filed them. The rule behind the calls is not given here.

T1 sequence (P00533 whole entry): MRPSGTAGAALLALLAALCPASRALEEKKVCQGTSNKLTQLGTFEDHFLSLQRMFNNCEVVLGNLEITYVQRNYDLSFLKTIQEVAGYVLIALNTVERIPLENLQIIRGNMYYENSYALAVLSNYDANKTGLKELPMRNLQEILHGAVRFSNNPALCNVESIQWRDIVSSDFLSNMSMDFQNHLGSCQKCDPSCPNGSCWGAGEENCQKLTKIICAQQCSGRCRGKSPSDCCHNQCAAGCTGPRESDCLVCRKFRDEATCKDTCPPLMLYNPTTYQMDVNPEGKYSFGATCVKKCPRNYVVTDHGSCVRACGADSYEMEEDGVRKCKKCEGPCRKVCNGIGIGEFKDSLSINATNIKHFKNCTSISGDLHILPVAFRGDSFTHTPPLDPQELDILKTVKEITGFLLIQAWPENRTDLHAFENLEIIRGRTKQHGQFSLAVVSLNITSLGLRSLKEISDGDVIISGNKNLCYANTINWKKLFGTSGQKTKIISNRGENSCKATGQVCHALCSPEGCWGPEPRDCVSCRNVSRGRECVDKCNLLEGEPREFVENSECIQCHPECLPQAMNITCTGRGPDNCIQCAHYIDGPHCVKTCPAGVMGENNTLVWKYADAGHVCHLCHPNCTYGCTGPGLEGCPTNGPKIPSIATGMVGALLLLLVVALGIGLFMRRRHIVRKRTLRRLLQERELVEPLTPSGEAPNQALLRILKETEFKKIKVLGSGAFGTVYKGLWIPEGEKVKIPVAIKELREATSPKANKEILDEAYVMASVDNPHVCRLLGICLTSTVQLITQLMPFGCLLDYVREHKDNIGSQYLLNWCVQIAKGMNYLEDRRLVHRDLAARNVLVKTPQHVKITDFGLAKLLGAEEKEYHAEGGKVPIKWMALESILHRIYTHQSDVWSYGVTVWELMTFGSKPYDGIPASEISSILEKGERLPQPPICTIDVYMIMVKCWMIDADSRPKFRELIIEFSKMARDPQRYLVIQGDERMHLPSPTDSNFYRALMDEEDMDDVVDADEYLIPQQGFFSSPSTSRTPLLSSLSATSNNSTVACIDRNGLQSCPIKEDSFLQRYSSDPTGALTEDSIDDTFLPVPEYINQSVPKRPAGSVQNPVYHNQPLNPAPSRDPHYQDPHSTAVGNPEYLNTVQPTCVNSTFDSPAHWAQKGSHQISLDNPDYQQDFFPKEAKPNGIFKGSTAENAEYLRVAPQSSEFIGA

In the case of `C=CCOc1ccc2c(c1)C(=NO)c1cc(OCC=C)ccc1-2`, the result in assay [1] was inactive. Moreover, the result in the assay with MDA-MB-468, in the assay on A-431 [3], in the assay on MDA-MB-435 and with BT-474 was Active. Moreover, the Activity in assay [2] worked out at 55.3%.
The IC50 is the point on the concentration scale where inhibition reaches its midpoint. Regarding `Oc1[nH]c2ccc(I)cc2c1/N=N/c1cccc2cccnc12`, in assay [1], the result was inactive. Further, the outcome with MDA-MB-468, in the assay with A-431 [3], with MDA-MB-435 and with BT-474 was Active. Moreover, the Activity in assay [2] was determined as 50%. In the assay with A-431 [4], this compound displayed an IC50 of 1 µM.
With `O=C(CSc1nc(O)cc(-c2ccccc2)n1)N1c2ccccc2CCc2ccccc21`, the result in assay [1] was inactive. Also, the result in the assay on MDA-MB-468, in the assay on A-431 [3], in the assay with MDA-MB-435 and in the assay on BT-474 was Active. Moreover, the Activity in assay [2] was found to be 41.1%.
Take `Cc1ccc(-c2cc(NC(=O)c3cccs3)[nH]n2)cc1`: the result (in assay [1]; with MDA-MB-468; with A-431 [3]; in the assay with MDA-MB-435; with BT-474) was inactive. Moreover, in assay [2], the Activity is 44.1%.
For the compound `O=NC1=C(NNc2ccccc2)C(=O)c2ccccc21`, the result in assay [1] was inactive. Also, the result in the assay with MDA-MB-468, in the assay on MDA-MB-435 and in the assay with BT-474 was Active. For the same compound, the Activity in assay [2] stood at 50.3%. Besides, half-maximal inhibition in the assay with A-431 [4] (IC50) required 6 µM.
Consider `Cc1cccc(-n2ncc3c(NCc4ccc5c(c4)OCO5)ncnc32)c1`, for which the Activity in assay [1] was 40%; in assay [2], 48.4%. Moreover, the outcome with MDA-MB-468, in the assay with A-431 [3], in the assay on MDA-MB-435 and in the assay on BT-474 was Active. This compound also gave an IC50 in assay [5] of 15 µM.
As for `Nc1[nH]nc2nc(-c3ccco3)c3c(c12)CCCC3`, in assay [1], the outcome was inactive. For the same compound, the result in the assay on MDA-MB-468, in the assay on A-431 [3], with MDA-MB-435 and in the assay on BT-474 was Active. Further, in assay [2], the Activity was determined as 44.5%.
